ChEMBL document CHEMBL4190248, “Synthesis and evaluation of N-heteroaromatic ring-based analogs of piperlongumine as potent anticancer agents” (Eur J Med Chem, 2017)
Values after ≈ are worked out from the molar mass of the structure shown. Active and inactive are the calls of the source. No cut-off for these calls is given here.

Experiments:
[1] = Aqueous solubility of the compound in pure water by HPLC analysis; format: physicochemical
Summary of the method: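 Solubility was measured in pure water by HPLC on a C18 column using acetonitrile–water 60/40 (v/v) at 1.0 mL/min, with detection at 254 nm, in triplicate.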

A549 = experiment: Antiproliferative activity against human A549 cells at 10 uM after 72 hrs by MTT assay; format: functional, cell-based
HCT-116 [2] = experiment: Antiproliferative activity against human HCT116 cells at 10 uM after 72 hrs by MTT assay; format: functional, cell-based
HCT-116 [3] = experiment: Antiproliferative activity against human HCT116 cells after 72 hrs by MTT assay; format: functional, cell-based; conditions: HCT-116, 72 h
K562 = experiment: Antiproliferative activity against human K562 cells at 10 uM after 72 hrs by MTT assay; format: functional, cell-based
Mus musculus [4] = experiment: Toxicity in nude BALB/c mouse xenografted with human HCT116 cells assessed as effect on liver size at 5 mg/kg, ip administered daily for 21 days; format: organism-based; conditions: in vivo, 504 h
Summary of the method: (§1)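 HCT-116 xenografts (1×10^7 cells s.c.) were grown in male BALB/c nude mice, 3–5 weeks old, to about 75 mm³. Mice (n = 8 per group) then received 5 mg/kg i.p. daily for 21 days. Liver, kidney, lung and heart were examined for size and morphology against vehicle-treated controls.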

Mus musculus [5] = experiment: Toxicity in nude BALB/c mouse xenografted with human HCT116 cells assessed as effect on lung size at 5 mg/kg, ip administered daily for 21 days; format: organism-based; conditions: in vivo, 504 h; summary of the method: as §1
Mus musculus [6] = experiment: Toxicity in nude BALB/c mouse xenografted with human HCT116 cells assessed as effect on lung morphology at 5 mg/kg, ip administered daily for 21 days; format: organism-based; conditions: in vivo, 504 h; summary of the method: as §1
Mus musculus [7] = experiment: Toxicity in nude BALB/c mouse xenografted with human HCT116 cells assessed as reduction in body weight at 5 mg/kg, ip administered daily for 21 days; format: organism-based; conditions: in vivo, 504 h
Summary of the method: (§2)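 Male BALB/c nude mice, 3–5 weeks old, received 1×10^7 HCT-116 cells subcutaneously. Once tumors reached about 75 mm³, mice were randomized to groups of 8 and given 5 mg/kg intraperitoneally once daily for 21 days. Body weight was followed over time. At sacrifice, tumors were weighed, and inhibition (%) = (Wcontrol − Wtreated)/Wcontrol × 100. Data are mean ± SD.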

HT-29 = experiment: Antiproliferative activity against human HT-29 cells after 72 hrs by MTT assay; format: functional, cell-based; conditions: HT-29, 72 h
Summary of the method: (§3)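 Cells were cultured overnight in RPMI 1640 + 10% FBS, then treated in triplicate with vehicle or compound across the indicated concentrations for 72 h. MTT was added for the final 4 h, formazan was dissolved in DMSO, and absorbance was read at 570 nm. Inhibition rate = (1 − OD treated/OD control) × 100%, and the IC50 was derived from it.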

[8] = Cytotoxicity against human CCD-841 cells assessed as reduction in cell viability after 72 hrs by MTT assay; format: cell-based; conditions: CCD-841, 72 h; summary of the method: as §3
[9] = Aqueous solubility of the compound in PBS buffer at pH 5 by HPLC analysis; format: physicochemical
Mus musculus [10] = experiment: Toxicity in nude BALB/c mouse xenografted with human HCT116 cells assessed as effect on liver morphology at 5 mg/kg, ip administered daily for 21 days; format: organism-based; conditions: in vivo, 504 h; summary of the method: as §1
HCT-116 [11] = experiment: Antitumor activity against human HCT116 cells xenografted in BALB/c nude mouse assessed as reduction in tumor weight at 5 mg/kg, ip administered daily for 21 days; format: functional; design: scale not given: the % may be the effect or the level left; summary of the method: as §2
Mus musculus [12] = experiment: Toxicity in nude BALB/c mouse xenografted with human HCT116 cells assessed as effect on kidney size at 5 mg/kg, ip administered daily for 21 days; format: organism-based; conditions: in vivo, 504 h; summary of the method: as §1
[13] = Induction of intracellular ROS generation in human CCD-841 cells at 10 uM after 3 hrs by DCFH-DA-dye based fluorescence microscopy; format: cell-based
Summary of the method: (§4)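 Cells were treated in triplicate with 10 µM compound or with vehicle DMSO (0.1%, v/v) for 3 h. Intracellular ROS was detected with a fluorescent probe, the legend citing DCFH-DA and the methods citing dihydroethidium (300/610 nm). Signals were read on a fluorescence microplate reader and imaged by fluorescence microscopy.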

HCT-8 = experiment: Antiproliferative activity against human HCT8 cells after 72 hrs by MTT assay; format: functional, cell-based; conditions: HCT-8, 72 h; summary of the method: as §3
Mus musculus [14] = experiment: Toxicity in nude BALB/c mouse xenografted with human HCT116 cells assessed as effect on heart size at 5 mg/kg, ip administered daily for 21 days; format: organism-based; conditions: in vivo, 504 h; summary of the method: as §1
HCT-116 [15] = experiment: Induction of intracellular ROS generation in human HCT116 cells at 10 uM after 3 hrs by DCFH-DA-dye based fluorescence microscopy; format: functional, cell-based; summary of the method: as §4
Mus musculus [16] = experiment: Toxicity in nude BALB/c mouse xenografted with human HCT116 cells assessed as effect on kidney morphology at 5 mg/kg, ip administered daily for 21 days; format: organism-based; conditions: in vivo, 504 h; summary of the method: as §1
Mus musculus [17] = experiment: Toxicity in nude BALB/c mouse xenografted with human HCT116 cells assessed as effect on heart morphology at 5 mg/kg, ip administered daily for 21 days; format: organism-based; conditions: in vivo, 504 h; summary of the method: as §1

Compound | solubility [1] [µg/mL] | Activity (A549) | Activity (HCT-116 [2]) | IC50 (HCT-116 [3]) [µM] | Activity (K562) | other results
O=C1C=CCCN1C(=O)/C=C/c1cccnc1 | 45.3 (≈ 198 µM) |  |  |  |  | 
O=C1C=CCCN1C(=O)/C=C/c1cnc2ccccc2c1 | 1.95 (≈ 7.01 µM) | Active | Active | 8.17 | Active | 
Cc1cnc(/C=C/C(=O)N2CCC=CC2=O)cn1 | 47.9 (≈ 197 µM) | Active | Active | 7.95 | Active | 
O=C(/C=C/c1ccc2ccccc2n1)N1CCC=C(Cl)C1=O |  |  | Active | 0.47 |  | Activity (Mus musculus [4]): Non-Toxic; Activity (Mus musculus [5]): Non-Toxic; Activity (Mus musculus [6]): Non-Toxic; Activity (Mus musculus [7]): Non-Toxic; IC50 (HT-29): 920 nM; IC50 [8]: 50.8 µM; solubility [9]: 1990 µg/mL (≈ 6370 µM); Activity (Mus musculus [10]): Non-Toxic; Activity (HCT-116 [11]): 52%; Activity (Mus musculus [12]): Non-Toxic; Activity [13]: Non-Toxic; IC50 (HCT-8): 1790 nM; Activity (Mus musculus [14]): Non-Toxic; Activity (HCT-116 [15]): Active; Activity (Mus musculus [16]): Non-Toxic; Activity (Mus musculus [17]): Non-Toxic
COc1cc(/C=C/C(=O)N2CCC=CC2=O)cc(OC)c1OC [PIPLARTINE] | 1.63 (≈ 5.14 µM) | Active | Active |  | Active | Activity (HCT-116 [11]): 53%
O=C1C=CCCN1C(=O)/C=C/c1ccncc1 | 46.2 (≈ 202 µM) | Active | Active | 7.05 | Active | 
O=C1C=CCCN1C(=O)/C=C/c1ccccn1 | 40.4 (≈ 177 µM) |  |  |  |  | 
O=C1C=CCCN1C(=O)/C=C/c1cnccn1 | 59.8 (≈ 261 µM) | Active | Active | 3.19 | Active | 
Cc1nccnc1/C=C/C(=O)N1CCC=CC1=O | 48.2 (≈ 198 µM) | Active | Active | 8.9 | Active | 
O=C1C=CCCN1C(=O)/C=C/c1ccc2ccccc2n1 | 2.41 (≈ 8.66 µM) | Active | Active | 0.93 | Active | 
